Measured values reported in ChEMBL document CHEMBL1828627, “High-throughput-screening-based identification and structure-activity relationship characterization defined (S)-2-(1-aminoisobutyl)-1-(3-chlorobenzyl)benzimidazole as a highly antimycotic agent nontoxic to cell lines” (J Med Chem, 2011).
Activity calls are given as the source filed them.

Test system: not listed separately
Experiment: Selectivity index of CC50 for human HeLa cells to IC50 for Candida albicans SC5314 infected in HeLa cells
Settings: not given
Procedure, shortened: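 Selectivity index calculated as CC50/IC50. CC50 is the half-maximal cytotoxic concentration in HeLa cells; IC50 is the half-maximal antimycotic concentration in the C. albicans–infected HeLa assay. Both come from 5-day fluorescein diacetate viability readouts.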
With `CCC[C@H](N)c1nc2ccccc2n1Cc1cccc(C)c1` the “Ratio CC50/IC50” value was 15.
In the case of `CC(C)(N)c1nc2ccccc2n1Cc1ccc(Cl)cc1`, the “Ratio CC50/IC50” value is reported as 10.
With `CC(C)C[C@H](N)c1nc2ccccc2n1Cc1ccc(Cl)cc1` the “Ratio CC50/IC50” value was 9.

Test system: Candida albicans
Experiment: Antifungal activity against Candida albicans SC5314 infected in HeLa cells at 20 uM after 5 days by fluorescein diacetate assay
Format: functional, organism-based
Settings: not given
Procedure, shortened: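 Primary HTS: HeLa cells co-incubated with C. albicans plus a single compound at ~20 μM for 5 days. Viability checked microscopically at 18 h and quantified at day 5 by fluorescein diacetate fluorescence. Wells also scanned visually for yeast growth. Hit criterion: >40% signal relative to the uninfected untreated HeLa (~100%) and infected untreated HeLa (~0%) controls.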
For `CC(C)C[C@H](N)c1nc2cc(C(F)(F)F)ccc2n1Cc1cccc(Cl)c1`, the inhibition was “inactive”.
In the case of `CC(C)(N)c1nc2cc(C(F)(F)F)ccc2n1Cc1ccc(Cl)cc1`, the inhibition is reported as “inactive”.
For `COc1cccc(Cn2c([C@H](C)N)nc3ccccc32)c1`, the inhibition was “inactive”.
In the case of `COc1cccc(Cn2c([C@@H](N)C(C)C)nc3ccccc32)c1`, the inhibition is reported as “inactive”.
For `CCC[C@H](N)c1nc2cc(C(F)(F)F)ccc2n1Cc1cccc(OC)c1`, the inhibition was “inactive”.
With `CCC[C@H](N)c1nc2ccccc2n1Cc1cccc(OC)c1` the inhibition was “inactive”.
For `CC(C)[C@H](N)c1nc2cc(Cl)c(Cl)cc2n1Cc1ccc(Cl)cc1`, the inhibition was “inactive”.
In the case of `Cc1cccc(Cn2c(C(C)(C)N)nc3ccccc32)c1`, the inhibition is reported as “inactive”.
In the case of `CCC(C)[C@H](N)c1nc2ccccc2n1Cc1ccc(Cl)cc1` (stereo partly specified), the inhibition is reported as “inactive”.
With `CC(C)[C@H](N)c1nc2cc(C(F)(F)F)ccc2n1Cc1ccc(Cl)cc1` the inhibition was “inactive”.
For `CC(C)C[C@H](N)c1nc2ccccc2n1Cc1cccc(Cl)c1`, the inhibition was “inactive”.
In the case of `CCC[C@H](N)c1nc2ccccc2n1Cc1cccc(C)c1`, the inhibition is reported as “inactive”.
For `CC(C)[C@H](N)c1nc2cc(C(F)(F)F)ccc2n1Cc1cccc(F)c1`, the inhibition was “inactive”.
For `CCC[C@H](N)c1nc2cc(Cl)c(Cl)cc2n1Cc1cccc(Cl)c1`, the inhibition was “inactive”.
In the case of `CCC(C)[C@H](N)c1nc2cc(C(F)(F)F)ccc2n1Cc1cccc(C)c1` (stereo partly specified), the inhibition is reported as “inactive”.
With `CC(C)C[C@H](N)c1nc2cc(Cl)c(Cl)cc2n1Cc1cccc(F)c1` the inhibition was “inactive”.
With `CC(C)(N)c1nc2ccccc2n1Cc1ccc(Cl)cc1` the inhibition was “inactive”.
For `COc1cccc(Cn2c([C@@H](N)CC(C)C)nc3cc(Cl)c(Cl)cc32)c1`, the inhibition was “inactive”.
With `CC(C)(N)c1nc2cc(Cl)c(Cl)cc2n1Cc1ccc(Cl)cc1` the inhibition was “inactive”.
In the case of `CCC(C)[C@H](N)c1nc2cc(Cl)c(Cl)cc2n1Cc1cccc(OC)c1` (stereo partly specified), the inhibition is reported as “inactive”.
In the case of `Cc1cccc(Cn2c([C@@H](N)CC(C)C)nc3ccccc32)c1`, the inhibition is reported as “inactive”.
With `C[C@H](N)c1nc2cc(Cl)c(Cl)cc2n1Cc1ccc(Cl)cc1` the inhibition was “inactive”.
For `CC(C)[C@H](N)c1nc2cc(Cl)c(Cl)cc2n1Cc1cccc(F)c1`, the inhibition was “inactive”.
For `CCC(C)[C@H](N)c1nc2cc(C(F)(F)F)ccc2n1Cc1cccc(OC)c1` (stereo partly specified), the inhibition was “inactive”.
In the case of `CC(C)(N)c1nc2cc(C(F)(F)F)ccc2n1Cc1cccc(F)c1`, the inhibition is reported as “inactive”.
With `CCC(C)[C@H](N)c1nc2ccccc2n1Cc1cccc(C)c1` (stereo partly specified) the inhibition was “inactive”.
In the case of `CC(C)C[C@H](N)c1nc2cc(C(F)(F)F)ccc2n1Cc1ccc(Cl)cc1`, the inhibition is reported as “inactive”.
With `Cc1cccc(Cn2c([C@@H](N)C(C)C)nc3cc(C(F)(F)F)ccc32)c1` the inhibition was “inactive”.
With `CCC[C@H](N)c1nc2cc(Cl)c(Cl)cc2n1Cc1ccc(Cl)cc1` the inhibition was “inactive”.
With `Cc1cccc(Cn2c(C(C)(C)N)nc3cc(C(F)(F)F)ccc32)c1` the inhibition was “inactive”.
With `CCC(C)[C@H](N)c1nc2cc(C(F)(F)F)ccc2n1Cc1ccc(Cl)cc1` (stereo partly specified) the inhibition was “inactive”.
In the case of `COc1cccc(Cn2c(C(C)(C)N)nc3ccccc32)c1`, the inhibition is reported as “inactive”.
In the case of `CCC(C)[C@H](N)c1nc2cc(Cl)c(Cl)cc2n1Cc1cccc(C)c1` (stereo partly specified), the inhibition is reported as “inactive”.
In the case of `CC(C)[C@H](N)c1nc2cc(Cl)c(Cl)cc2n1Cc1cccc(Cl)c1`, the inhibition is reported as “inactive”.
For `CC(C)C[C@H](N)c1nc2cc(Cl)c(Cl)cc2n1Cc1cccc(Cl)c1`, the inhibition was “inactive”.
For `CCC(C)[C@H](N)c1nc2cc(Cl)c(Cl)cc2n1Cc1cccc(Cl)c1` (stereo partly specified), the inhibition was “inactive”.
For `C[C@H](N)c1nc2cc(C(F)(F)F)ccc2n1Cc1ccc(Cl)cc1`, the inhibition was “inactive”.
In the case of `CC(C)[C@H](N)c1nc2ccccc2n1Cc1ccc(Cl)cc1`, the inhibition is reported as “inactive”.
For `Cc1cccc(Cn2c([C@H](C)N)nc3cc(Cl)c(Cl)cc32)c1`, the inhibition was “inactive”.
For `Cc1cccc(Cn2c([C@@H](N)CC(C)C)nc3cc(Cl)c(Cl)cc32)c1`, the inhibition was “inactive”.
With `CCC(C)[C@H](N)c1nc2cc(Cl)c(Cl)cc2n1Cc1cccc(F)c1` (stereo partly specified) the inhibition was “inactive”.
With `C[C@H](N)c1nc2cc(Cl)c(Cl)cc2n1Cc1cccc(F)c1` the inhibition was “inactive”.
For `C[C@H](N)c1nc2cc(C(F)(F)F)ccc2n1Cc1cccc(Cl)c1`, the inhibition was “inactive”.
In the case of `COc1cccc(Cn2c([C@H](C)N)nc3cc(Cl)c(Cl)cc32)c1`, the inhibition is reported as “inactive”.
In the case of `COc1cccc(Cn2c([C@@H](N)CC(C)C)nc3cc(C(F)(F)F)ccc32)c1`, the inhibition is reported as “inactive”.
For `CCC[C@H](N)c1nc2cc(Cl)c(Cl)cc2n1Cc1cccc(F)c1`, the inhibition was “inactive”.
For `C[C@H](N)c1nc2cc(C(F)(F)F)ccc2n1Cc1cccc(F)c1`, the inhibition was “inactive”.
With `CC(C)[C@H](N)c1nc2cc(C(F)(F)F)ccc2n1Cc1cccc(Cl)c1` the inhibition was “inactive”.
In the case of `Cc1cccc(Cn2c(C(C)(C)N)nc3cc(Cl)c(Cl)cc32)c1`, the inhibition is reported as “inactive”.
In the case of `COc1cccc(Cn2c([C@@H](N)CC(C)C)nc3ccccc32)c1`, the inhibition is reported as “inactive”.
For `CCC(C)[C@H](N)c1nc2cc(C(F)(F)F)ccc2n1Cc1cccc(Cl)c1` (stereo partly specified), the inhibition was “inactive”.
In the case of `CC(C)C[C@H](N)c1nc2ccccc2n1Cc1ccc(Cl)cc1`, the inhibition is reported as “inactive”.
In the case of `CCC[C@H](N)c1nc2cc(C(F)(F)F)ccc2n1Cc1cccc(C)c1`, the inhibition is reported as “inactive”.
In the case of `Cc1cccc(Cn2c([C@@H](N)CC(C)C)nc3cc(C(F)(F)F)ccc32)c1`, the inhibition is reported as “inactive”.
With `CC(C)C[C@H](N)c1nc2cc(C(F)(F)F)ccc2n1Cc1cccc(F)c1` the inhibition was “inactive”.
In the case of `Cc1cccc(Cn2c([C@@H](N)C(C)C)nc3cc(Cl)c(Cl)cc32)c1`, the inhibition is reported as “inactive”.
With `CCC(C)[C@H](N)c1nc2cc(C(F)(F)F)ccc2n1Cc1cccc(F)c1` (stereo partly specified) the inhibition was “inactive”.
With `COc1cccc(Cn2c(C(C)(C)N)nc3cc(C(F)(F)F)ccc32)c1` the inhibition was “inactive”.
In the case of `CC(C)(N)c1nc2ccccc2n1Cc1cccc(Cl)c1`, the inhibition is reported as “inactive”.
For `CC(C)(N)c1nc2cc(Cl)c(Cl)cc2n1Cc1cccc(Cl)c1`, the inhibition was “inactive”.
With `CCC(C)[C@H](N)c1nc2cc(Cl)c(Cl)cc2n1Cc1ccc(Cl)cc1` (stereo partly specified) the inhibition was “inactive”.
For `CCC[C@H](N)c1nc2cc(C(F)(F)F)ccc2n1Cc1ccc(Cl)cc1`, the inhibition was “inactive”.
For `CC(C)(N)c1nc2cc(Cl)c(Cl)cc2n1Cc1cccc(F)c1`, the inhibition was “inactive”.
With `CCC[C@H](N)c1nc2cc(Cl)c(Cl)cc2n1Cc1cccc(OC)c1` the inhibition was “inactive”.
For `Cc1cccc(Cn2c([C@H](C)N)nc3cc(C(F)(F)F)ccc32)c1`, the inhibition was “inactive”.
With `CC(C)C[C@H](N)c1nc2cc(Cl)c(Cl)cc2n1Cc1ccc(Cl)cc1` the inhibition was “inactive”.
For `CC(C)C[C@H](N)c1nc2ccccc2n1Cc1cccc(F)c1`, the inhibition was “inactive”.
For `CCC(C)[C@H](N)c1nc2ccccc2n1Cc1cccc(OC)c1` (stereo partly specified), the inhibition was “inactive”.
For `CCC[C@H](N)c1nc2cc(C(F)(F)F)ccc2n1Cc1cccc(Cl)c1`, the inhibition was “inactive”.
In the case of `C[C@H](N)c1nc2ccccc2n1Cc1cccc(F)c1`, the inhibition is reported as “inactive”.
In the case of `C[C@H](N)c1nc2ccccc2n1Cc1ccc(Cl)cc1`, the inhibition is reported as “inactive”.
For `CC(C)(N)c1nc2ccccc2n1Cc1cccc(F)c1`, the inhibition was “inactive”.
For `CCC(C)[C@H](N)c1nc2ccccc2n1Cc1cccc(Cl)c1` (stereo partly specified), the inhibition was “inactive”.
In the case of `CCC[C@H](N)c1nc2cc(C(F)(F)F)ccc2n1Cc1cccc(F)c1`, the inhibition is reported as “inactive”.
In the case of `CCC(C)[C@H](N)c1nc2ccccc2n1Cc1cccc(F)c1` (stereo partly specified), the inhibition is reported as “inactive”.
For `CCC[C@H](N)c1nc2cc(Cl)c(Cl)cc2n1Cc1cccc(C)c1`, the inhibition was “inactive”.
With `CCC[C@H](N)c1nc2ccccc2n1Cc1cccc(Cl)c1` the inhibition was “inactive”.
With `COc1cccc(Cn2c(C(C)(C)N)nc3cc(Cl)c(Cl)cc32)c1` the inhibition was “inactive”.
In the case of `CC(C)(N)c1nc2cc(C(F)(F)F)ccc2n1Cc1cccc(Cl)c1`, the inhibition is reported as “inactive”.
For `C[C@H](N)c1nc2cc(Cl)c(Cl)cc2n1Cc1cccc(Cl)c1`, the inhibition was “inactive”.
For `CCC[C@H](N)c1nc2ccccc2n1Cc1cccc(F)c1`, the inhibition was “inactive”.
For `COc1cccc(Cn2c([C@H](C)N)nc3cc(C(F)(F)F)ccc32)c1`, the inhibition was “inactive”.
With `COc1cccc(Cn2c([C@@H](N)C(C)C)nc3cc(C(F)(F)F)ccc32)c1` the inhibition was “inactive”.
In the case of `COc1cccc(Cn2c([C@@H](N)C(C)C)nc3cc(Cl)c(Cl)cc32)c1`, the inhibition is reported as “inactive”.

Test system: not listed separately
Experiment: Cytotoxicity against human HeLa cells assessed as cell viability after 5 days by fluorescein diacetate assay
Format: cell-based
Settings: not given
With `CCC[C@H](N)c1nc2ccccc2n1Cc1cccc(C)c1` the CC50 at 120 h was 30 µM.
In the case of `CC(C)(N)c1nc2ccccc2n1Cc1ccc(Cl)cc1`, the CC50 at 120 h is reported as 50 µM.
Work on `CC(C)C[C@H](N)c1nc2ccccc2n1Cc1ccc(Cl)cc1` yielded a CC50 at 120 h of 36 µM.

Test system: Candida albicans
Experiment: Antifungal activity against Candida albicans SC5314 infected in HeLa cells after 5 days by fluorescein diacetate assay
Format: functional, organism-based
Settings: Candida albicans, SC5314, HeLa, 120 h; read-out: IC50
Procedure, shortened: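 HeLa cells co-incubated with C. albicans and compound for 5 days. Dose–response from resynthesized compounds. Host-cell viability checked microscopically at 18 h, then quantified at day 5 by fluorescein diacetate conversion to a fluorophore by live cells. Wells also inspected visually for yeast growth. Controls: untreated uninfected HeLa (~100%) and untreated infected HeLa (~0%). IC50 derived from infected cells; CC50 as half-maximal cytotoxic concentration.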
`CCC[C@H](N)c1nc2ccccc2n1Cc1cccc(C)c1` showed an IC50 of 2 µM.
In the case of `CC(C)(N)c1nc2ccccc2n1Cc1ccc(Cl)cc1`, the IC50 is reported as 5 µM.
`CC(C)C[C@H](N)c1nc2ccccc2n1Cc1ccc(Cl)cc1` gave an IC50 of 4 µM.
`C[C@@H]1[C@H](O)[C@@H](C)/C=C/C=C/C=C/C=C/C=C/C=C/C=C/[C@H](O[C@@H]2O[C@H](C)[C@@H](O)[C@H](N)[C@@H]2O)C[C@@H]2O[C@](O)(C[C@@H](O)C[C@@H](O)[C@H](O)CC[C@@H](O)C[C@@H](O)CC(=O)O[C@H]1C)C[C@H](O)[C@H]2C(=O)O` [AMPHOTERICIN B] gave an IC50 of 0.5 µM.

Same assay, conditions: hela
For `CC(=O)N[C@H](c1nc2ccccc2n1Cc1cccc(Cl)c1)C(C)C`, the IC50 was “Not Active”.
For `CC(C)[C@@H](N)c1nc2ccccc2n1Cc1cccc(Cl)c1`, the IC50 was “Not Active”.
